Assay results: ChEMBL document CHEMBL1149615, “Design, synthesis, and biological evaluation of LNA nucleosides as adenosine A3 receptor ligands” (Bioorg Med Chem, 2007)

Key:
Format in all cases: functional
[1] = target: T1, Adenosine receptor A3 (Homo sapiens) (UniProt P0DMS8); assay: (§1) Antagonist activity at human adenosine A3 receptor after 15 to 30 mins
T1 sequence (whole entry): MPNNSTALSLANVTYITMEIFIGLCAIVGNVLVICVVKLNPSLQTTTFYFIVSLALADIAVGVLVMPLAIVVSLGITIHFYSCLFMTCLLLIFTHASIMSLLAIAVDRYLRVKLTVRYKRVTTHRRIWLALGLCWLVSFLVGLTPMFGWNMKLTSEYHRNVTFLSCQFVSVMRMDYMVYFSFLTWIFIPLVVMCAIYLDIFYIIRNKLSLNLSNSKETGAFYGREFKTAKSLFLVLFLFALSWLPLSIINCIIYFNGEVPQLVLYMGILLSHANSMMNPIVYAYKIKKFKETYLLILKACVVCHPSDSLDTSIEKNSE

Adenosine receptor A3 [2] = target: T2, Adenosine receptor A3 (Homo sapiens, UniProt P0DMS8); assay: as §1
T2 sequence (P0DMS8 whole entry): T1 sequence (whole entry)

Adenosine receptor A1 [3] = target: T3, Adenosine receptor A1 (Homo sapiens, UniProt P30542); assay: Antagonist activity at human adenosine A1 receptor
T3 sequence (P30542 whole entry): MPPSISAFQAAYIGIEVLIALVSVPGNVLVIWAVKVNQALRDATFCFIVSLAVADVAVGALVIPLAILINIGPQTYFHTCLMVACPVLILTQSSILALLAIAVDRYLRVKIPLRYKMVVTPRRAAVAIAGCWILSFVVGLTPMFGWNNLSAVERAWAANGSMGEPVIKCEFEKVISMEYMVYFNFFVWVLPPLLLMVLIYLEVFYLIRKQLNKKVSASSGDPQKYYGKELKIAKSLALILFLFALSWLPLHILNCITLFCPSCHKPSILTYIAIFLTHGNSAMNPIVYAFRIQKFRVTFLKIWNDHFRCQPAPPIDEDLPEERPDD
How it was run: (§2)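 Clones coexpressing mitochondrial apoaequorin and Gα16 were collected in PBS with 5 mM EDTA. They were loaded with 5 µM coelenterazine H for 4 h at room temperature, washed, and mixed with compound, and aequorin light was recorded for 30 s. Duplicates at eight concentrations from 3000 to 1 nM were fitted by sigmoidal nonlinear regression and expressed as percent of agonist response.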

Adenosine receptor A1 [4] = target: T3, Adenosine receptor A1; assay: Agonist activity at human adenosine A1 receptor; how it was run: as §2
Adenosine receptor A3 [5] = target: T2, Adenosine receptor A3; assay: Agonist activity at human adenosine A3 receptor after 15 to 30 mins
How it was run: (§3)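 AequoScreen cells expressing recombinant human A3 receptor and Gα16 were cultured at least one week, harvested with PBS-EDTA, and loaded overnight at room temperature with coelenterazine H in DMEM-F12 with 0.1% BSA. Cells were injected onto compound and aequorin luminescence was read. Duplicates at 100 µM–0.01 nM (eight concentrations) were normalised to saturating (EC100) IB-MECA to give EC50.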

[6] = target: T1, Adenosine receptor A3 (Homo sapiens); assay: Agonist activity at human adenosine A3 receptor after 15 to 30 mins relative to IB-MECA; how it was run: as §3

Imax [1] [%] | IC50 (Adenosine receptor A3 [2]) [µM] | IC50 (Adenosine receptor A1 [3]) [µM] | EC50 (Adenosine receptor A1 [4]) [µM] | EC50 (Adenosine receptor A3 [5]) [µM] | Emax [6] [%] | SMILES
100 | 0.0017 | > 3 | > 3 | > 100 |  | CO[C@@H]1[C@H](O)[C@@H](CO)O[C@H]1n1cnc2c(NCc3cccc(I)c3)ncnc21
 | > 100 |  |  | > 100 |  | CNC(=O)[C@@]12CO[C@@H]([C@H](n3cnc4c(NCc5cccc(I)c5)ncnc43)O1)[C@@H]2O
100 | 0.015 | > 3 | > 3 | > 100 |  | CO[C@@H]1[C@H](O)[C@@H](CO)O[C@H]1n1cnc2c(N)ncnc21
 | > 100 |  |  | > 100 |  | CNC(=O)[C@@]12CO[C@@H]([C@H](n3cnc4c(N)ncnc43)O1)[C@@H]2O
 |  |  |  | 0.453 | 100 | CNC(=O)[C@H]1O[C@@H](n2cnc3c(N)ncnc32)[C@H](OC)[C@@H]1O
 |  | > 3 | > 3 | 0.0019 | 100 | CNC(=O)[C@H]1O[C@@H](n2cnc3c(NCc4cccc(I)c4)ncnc32)[C@H](OC)[C@@H]1O
100 |  | > 3 | > 3 | > 100 |  | CNC(=O)[C@@]12CN[C@@H]([C@H](n3cnc4c(NCc5cccc(I)c5)ncnc43)O1)[C@@H]2O
 | > 100 |  |  | > 100 |  | Nc1ncnc2c1ncn2[C@@H]1O[C@@]2(CO)CO[C@@H]1[C@@H]2O
100 | 0.15 |  |  | > 100 |  | OC[C@@]12CO[C@@H]([C@H](n3cnc4c(NCc5cccc(I)c5)ncnc43)O1)[C@@H]2O
100 | 0.0082 | > 3 | > 3 | > 100 |  | OC[C@@]12CN[C@@H]([C@H](n3cnc4c(NCc5cccc(I)c5)ncnc43)O1)[C@@H]2O

SMILES | Imax [1] [%] | IC50 (Adenosine receptor A3 [2]) [µM] | IC50 (Adenosine receptor A1 [3]) [µM] | EC50 (Adenosine receptor A1 [4]) [µM] | EC50 (Adenosine receptor A3 [5]) [µM] | Emax [6] [%]
CNC(=O)[C@@]12CN[C@@H]([C@H](n3cnc4c(N)ncnc43)O1)[C@@H]2O | 100 | 0.17 |  |  | > 100 | 
Nc1ncnc2c1ncn2[C@@H]1O[C@@]2(CO)CN[C@@H]1[C@@H]2O |  | > 100 |  |  | > 100 | 
